The results in this text go back to ChEMBL document CHEMBL1136495, “Synthesis of new 3-arylisoquinolinamines: effect on topoisomerase I inhibition and cytotoxicity” (Bioorg Med Chem Lett, 2003).

Molecules are shown by their SMILES. Bounds are passed on as bounds.

One test relates to SK-MEL-2. Description: Cytotoxic activity against SK-MEL-2 human melanoma cell line, using sulforhodamine B (SRB) assay. It is filed as functional, cell-based. The method, boiled down:
(§1)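 In vitro sulforhodamine B (SRB) staining assay on human tumor cell lines. Values are reported as IC50 for cytotoxicity.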

Test [1] addresses T1, DNA topoisomerase 1 (Homo sapiens) (UniProt P11387).
T1 sequence (whole entry): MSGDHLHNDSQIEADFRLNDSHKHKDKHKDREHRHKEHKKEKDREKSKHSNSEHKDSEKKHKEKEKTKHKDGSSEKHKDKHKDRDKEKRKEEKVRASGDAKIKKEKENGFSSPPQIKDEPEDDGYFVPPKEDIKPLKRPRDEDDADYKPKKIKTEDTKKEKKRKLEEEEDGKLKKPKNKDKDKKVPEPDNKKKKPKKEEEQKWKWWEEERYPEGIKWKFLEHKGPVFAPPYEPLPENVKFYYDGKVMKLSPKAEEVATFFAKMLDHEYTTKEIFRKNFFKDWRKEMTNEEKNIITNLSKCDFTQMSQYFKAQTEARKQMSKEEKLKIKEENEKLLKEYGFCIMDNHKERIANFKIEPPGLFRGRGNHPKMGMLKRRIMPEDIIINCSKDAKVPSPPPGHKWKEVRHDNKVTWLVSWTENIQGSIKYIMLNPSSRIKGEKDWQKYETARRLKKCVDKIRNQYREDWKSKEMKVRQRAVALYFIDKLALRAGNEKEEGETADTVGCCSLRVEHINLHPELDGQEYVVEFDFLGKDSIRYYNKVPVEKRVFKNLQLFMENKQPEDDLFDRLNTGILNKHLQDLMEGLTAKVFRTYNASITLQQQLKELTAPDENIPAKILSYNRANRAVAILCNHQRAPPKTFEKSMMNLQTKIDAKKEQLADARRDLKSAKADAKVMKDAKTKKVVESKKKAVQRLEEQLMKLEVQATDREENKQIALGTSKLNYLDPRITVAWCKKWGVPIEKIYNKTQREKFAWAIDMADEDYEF
Put plainly: Inhibitory activity against Topoisomerase I was determined by the supercoiled DNA unwinding assay method; Greater activity than Camptothecin.

A further test has as its system A549. Description: Cytotoxic activity against A 549 human lung tumor cell line, using sulforhodamine B (SRB) assay. It is filed as functional, cell-based. The method, boiled down:
as §1

The test system of the next test is HCT-15. Description: Cytotoxic activity against HCT 15 human colon tumor cell line, using sulforhodamine B (SRB) assay. Format: functional, cell-based. In outline:
as §1

The test system of another test is SK-OV-3. Put plainly: Cytotoxic activity against SKOV-3 human ovarian tumor cell line, using sulforhodamine B (SRB) assay. Format: functional, cell-based. The method, boiled down: as §1
For test [2], the target named is T1, DNA topoisomerase 1 (Homo sapiens). Description: Inhibitory activity against Topoisomerase I in supercoiled DNA unwinding assay method; Weak activity.
Test [3] concerns OCI-AML2. Description: Cytotoxic activity against DX-100: doxorubicin (100 ng/mL) resistant AML-2 cell line was determined. It is filed as functional.
Test [4] relates to OCI-AML2. Description: Cytotoxic activity against wild type AML-2 leukemia cell line was determined. Format: functional.
The test system of test [5] is OCI-AML2. Description: Cytotoxic activity against D100 daunorubicin (100 nM) resistant AML-2 cell line was determined. Format: functional.

`CCN1CCN(c2nc(-c3ccccc3Cl)cc3cc(C)ccc23)CC1`: the IC50 in the test on SK-MEL-2 stood at 5.58 µM; with A549, 13.4 µM; in the test with HCT-15 it was 5.58 µM; in the test with SK-OV-3, 195 µM. In addition, the Activity entry in [1] was “Greater activity than Camptothecin”.
As for `Cc1ccc2c(NCCN)nc(-c3ccccc3C)cc2c1`, the IC50 in the test with SK-MEL-2, with A549, in the test on HCT-15 and in the test with SK-OV-3 was greater than 300 µM each time. For the same molecule, the Activity result in test [2] was “Weak activity”.
As for `CN1CCCN(c2nc(-c3ccc(Br)cc3)cc3ccccc23)CC1`, the concentration for half-maximal inhibition (IC50) in the test with SK-MEL-2 worked out at 4.12 µM; with A549, 6.04 µM; in the test with HCT-15, 5.26 µM; with SK-OV-3, 3.85 µM.
As for `CN1CCCN(c2nc(-c3cccc4ccccc34)cc3ccccc23)CC1`, the IC50 in the test with SK-MEL-2 is 1.98 µM; with A549, 0.52 µM; with HCT-15, 1.93 µM; in the test on SK-OV-3, 3.64 µM. For the same molecule, the Activity entry in [2] is “Weak activity”.
`N[C@H]1CC[C@H](Nc2nc(-c3ccccc3)cc3ccccc23)CC1`: the IC50 in the test on SK-MEL-2 was 7.7 µM; in the test with A549 it was 7.95 µM; with HCT-15, 7.24 µM; in the test with SK-OV-3 it was 4.36 µM.
With `Cc1ccc2c(N)nc(-c3ccccc3C)cc2c1.Cl`, the Cytotoxicity with OCI-AML2 [3] was 0.0056 µg/mL; with OCI-AML2 [4], 0.0078 µg/mL. In addition, the IC50 turned out to be 0.14 µM with SK-MEL-2, 0.17 µM in the test on A549, 0.17 µM with HCT-15 and 0.21 µM in the test with SK-OV-3. In the test with OCI-AML2 [5], the Activity turned out to be 0.0027 µg/mL.
Regarding `CCN1CCN(c2nc(-c3ccccc3C)cc3cc(C)ccc23)CC1`, the IC50 in the test with SK-MEL-2 is 12.8 µM; in the test with A549 it was 21 µM; in the test on HCT-15, 8.65 µM; in the test with SK-OV-3, 62 µM.
Take `COc1cccc2c1C(=O)c1c(O)c3c(c(O)c1C2=O)C[C@@](O)(C(C)=O)C[C@@H]3O[C@H]1C[C@H](N)[C@H](O)[C@H](C)O1` [DAUNORUBICIN]: the values for the Cytotoxicity with OCI-AML2 [3], in the test with OCI-AML2 [4] and in the test on OCI-AML2 [5] were 0.43 µg/mL, 0.001 µg/mL and 0.52 µg/mL, respectively.
As for `COc1cccc2c1C(=O)c1c(O)c3c(c(O)c1C2=O)C[C@@](O)(C(=O)CO)C[C@@H]3O[C@H]1C[C@H](N)[C@H](O)[C@H](C)O1` [DOXORUBICIN], the Cytotoxicity in the test with OCI-AML2 [3] stood at 3.2 µg/mL; with OCI-AML2 [4] it was 0.01 µg/mL; with OCI-AML2 [5], 1.93 µg/mL. For the same molecule, the figures for the IC50 in the test on SK-MEL-2, in the test with HCT-15 and with SK-OV-3 were 4.78 µM, 1.67 µM and 1.17 µM, respectively.
In the case of `Cc1ccc(-c2cc3cc(C)ccc3c(NCCN)n2)cc1`, the IC50 with SK-MEL-2, with A549, in the test with HCT-15 and with SK-OV-3 was greater than 300 µM throughout. In test [1], the Activity result is listed as “Greater activity than Camptothecin”.
In the case of `CCN1CCN(c2nc(-c3ccccc3)cc3ccccc23)CC1`, the IC50 came to 95.7 µM in the test on SK-MEL-2, 55.4 µM with A549, 7.22 µM in the test with HCT-15 and 68.9 µM in the test on SK-OV-3. Also, the Activity entry in [2] was “Weak activity”.
As to `CCN1CCN(c2nc(-c3ccccc3)cc3cc(C)ccc23)CC1`, the IC50 with SK-MEL-2 amounted to 11.9 µM; in the test on A549 it was 18.2 µM; in the test on HCT-15, 2.42 µM; in the test with SK-OV-3 it was 41.8 µM.
With `c1ccc(CNc2nc(-c3ccccc3)cc3ccccc23)cc1`, the IC50 in the test on SK-MEL-2 came out at 83 µM; in the test on A549, 177 µM; in the test with HCT-15 it was 87.4 µM; with SK-OV-3, 102 µM. The Activity entry in test [2] was “Weak activity”.
For the molecule `Cc1ccc2c(NCCN)nc(-c3ccccc3)cc2c1`, the IC50 with SK-MEL-2, in the test with A549, in the test on HCT-15 and in the test on SK-OV-3 was greater than 300 µM throughout. In [1], the Activity entry was “Greater activity than Camptothecin”.
As to `CCN1CCN(c2nc(-c3ccc(C)cc3)cc3cc(C)ccc23)CC1`, the IC50 amounted to 14.4 µM in the test with SK-MEL-2, 26.9 µM in the test with A549, 8.07 µM in the test on HCT-15 and 63.4 µM in the test with SK-OV-3. Further, the Activity entry in test [2] was “Weak activity”.
Turning to `Cc1ccc2c(N3CCCN(C)CC3)nc(-c3ccccc3C)cc2c1`, the IC50 with SK-MEL-2 was found to be 0.99 µM; in the test on A549 it was 0.44 µM; with HCT-15, 1.2 µM; with SK-OV-3, 0.7 µM.
Regarding `CN1CCCN(c2nc(-c3ccc(Cl)cc3)cc3ccccc23)CC1`, the IC50 worked out at 8.55 µM with SK-MEL-2, 11.8 µM in the test with A549, 9.78 µM in the test on HCT-15 and 20 µM in the test with SK-OV-3.
`CC(=O)N[C@H]1CC[C@H](Nc2nc(-c3ccccc3)cc3ccccc23)CC1`: the IC50 in the test with SK-MEL-2 came out at 183 µM; in the test on A549, 145 µM; in the test on HCT-15, 253 µM; in the test with SK-OV-3, 186 µM. Further, the Activity result in [2] is “Weak activity”.
In the same order, the values of `Cc1ccc2c(NCCN)nc(-c3ccccc3Cl)cc2c1` are greater than 300 µM, greater than 300 µM, greater than 300 µM, greater than 300 µM and “Weak activity”.
For the molecule `CN1CCCN(c2nc(-c3ccccc3)cc3ccccc23)CC1`, the IC50 with SK-MEL-2 amounted to 8.38 µM; in the test on A549, 10.8 µM; with HCT-15, 11.1 µM; in the test with SK-OV-3, 17 µM. In [1], the Activity result was “Greater activity than Camptothecin”.
On to `Cc1cccc(-c2cc3ccccc3c(NCc3ccccc3)n2)c1`, for which the IC50 with SK-MEL-2 was found to be 85 µM; with A549 it was 103 µM; in the test on HCT-15, 108 µM; in the test with SK-OV-3 it was 168 µM. The Activity result in test [2] is “Weak activity”.
Consider `Cc1ccc2c(NCc3ccccc3)nc(-c3ccccc3)cc2c1`, for which the IC50 in the test with SK-MEL-2 came out at 94.4 µM; in the test on A549, 122 µM; in the test on HCT-15, 64.2 µM; in the test on SK-OV-3, 156 µM.
`Cc1ccccc1-c1cc2ccccc2c(N[C@H]2CC[C@H](N)CC2)n1`: the IC50 with SK-MEL-2 turned out to be 6.45 µM; with A549, 10.2 µM; with HCT-15, 7.65 µM; in the test on SK-OV-3 it was 9.17 µM. Besides, the Activity result in test [2] is “Weak activity”.
For the molecule `Nc1nc(-c2ccccc2)cc2ccccc12`, the IC50 in the test with SK-MEL-2 was determined as 1.48 µM; in the test on A549, 2.73 µM; in the test on HCT-15, 1.87 µM; in the test on SK-OV-3 it was 2.03 µM.
On the same counts, the results for `CN1CCN(c2nc(-c3ccccc3)cc3ccccc23)CC1` are 14.5 µM, 13.6 µM, 13.9 µM and 13.7 µM.
On the same counts, the results for `Cc1ccc(-c2cc3ccccc3c(N3CCCN(C)CC3)n2)cc1` are 6.18 µM, 1.22 µM, 7.84 µM and 9.34 µM.
With `Cc1ccccc1-c1cc2ccccc2c(N)n1`, the IC50 with SK-MEL-2 was 2.11 µM; in the test on A549 it was 3.14 µM; with HCT-15, 1.92 µM; in the test on SK-OV-3, 1.81 µM.
Turning to `Cc1cccc(-c2cc3ccccc3c(N3CCCN(C)CC3)n2)c1`, the IC50 in the test with SK-MEL-2 amounted to 8.85 µM; in the test on A549, 8.57 µM; in the test with HCT-15, 9.2 µM; with SK-OV-3, 8.22 µM. Moreover, the Activity result in test [2] was “Weak activity”.
With `Cc1ccc(-c2cc3ccccc3c(NCc3ccccc3)n2)cc1`, the half-maximal inhibitory concentration (IC50) in the test on SK-MEL-2 stood at 133 µM; in the test with A549, 168 µM; with HCT-15 it was 171 µM; in the test on SK-OV-3, 193 µM.
Turning to `Cc1cccc(-c2cc3cc(C)ccc3c(NCc3ccccc3)n2)c1`, the concentration for half-maximal inhibition (IC50) in the test on SK-MEL-2 amounted to 88.7 µM; in the test with A549, 171 µM; with HCT-15, 111 µM; in the test with SK-OV-3 it was 146 µM. Further, in test [2], the Activity result was “Weak activity”.
